In brackets after ≈: the same amount, converted by molar mass.
These molecules were tested on Mycobacterium tuberculosis (assay: Antitubercular activity against Mycobacterium tuberculosis H37Rv ATCC 27294 after 7 days by resazurin dye based assay). Settings: H37Rv ATCC 27294, 168 h.
Assay type: functional
Method in brief: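 Resazurin microtiter MIC in 7H9 with 10% ADC. Two-fold dilutions from 1 mg/mL DMSO stocks span 25.0–0.05, 10.0–0.02 or 0.02–0.0004 µg/mL, with 2.5% DMSO final. Inoculum is bead-declumped culture grown in 7H9/10% OADC/0.05% Tween 80, diluted to OD600 0.006. Plates run 7 days at 37 °C, then 0.01% resazurin for 48 h. MIC is the lowest concentration preventing the blue-to-pink change. Three independent tests.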

Row | Structure (SMILES) | MIC [µM]
1 | O=C(CSc1nc2ccccc2c(=O)[nH]1)N[C@@H]1CCc2ccccc2C1 | 17.1 (≈ 6.25 µg/mL)
2 | O=C(CSc1nc2ccccc2c(=O)[nH]1)Nc1ccc(I)cc1 | > 22.9
3 | Cc1ccc(NC(=O)CSc2nc3ccccc3c(=O)[nH]2)cc1 | > 30.7
4 | C[C@H](NC(=O)CSc1nc2ccccc2[nH]1)C1CCCCC1 | > 31.5
5 | O=C(CSc1nc(O)c2ccccc2n1)N1CCCCC1 | > 33
6 | O=C(CSc1nc2ccccc2[nH]1)NCc1ccccc1 | > 33.6
7 | CC1CCCCC1NC(=O)CSc1nc2ccccc2[nH]1 (stereo not drawn) | > 33
8 | C[C@H]1CC[C@H](NC(=O)CSc2nc3ccccc3[nH]2)CC1 | 16.5 (≈ 5.01 µg/mL)
9 | O=C(CSc1nc2ccccc2c(=O)[nH]1)N[C@H]1CCc2ccccc2C1 | > 27.4
10 | COc1ccccc1NC(=O)CSc1nc2ccccc2[nH]1 | > 31.9
11 | O=C(CSc1nc2ccccc2c(=O)[nH]1)Nc1ccc(Cl)cc1 | 28.9 (≈ 9.99 µg/mL)
12 | C[C@H](NC(=O)CSc1nc2ccccc2c(=O)[nH]1)C1CCCCC1 | > 28.9
13 | C[C@@H](NC(=O)CSc1nc2ccccc2c(=O)[nH]1)C1CCCCC1 | > 28.9
14 | O=C(CSc1nc2ccccc2[nH]1)NCC1CCCCC1 | 82.4 (≈ 25 µg/mL)
15 | O=C(CSc1nc2ccccc2c(=O)[nH]1)NCc1ccccc1 | 4.8 (≈ 1.56 µg/mL)
16 | O=C(CSc1nc2ccccc2c(=O)[nH]1)NC1CCCC1 | 2.07 (≈ 0.628 µg/mL)
17 | CCCCCCCc1ccc(NC(=O)CSc2nc3ccccc3[nH]2)cc1 | > 65.5

Row | Structure (SMILES) | MIC [µM]
18 | CC1CCC(NC(=O)CSc2nc3ccccc3[nH]2)CC1 (stereo not drawn) | 41.2 (≈ 12.5 µg/mL)
19 | CC1CCCC(NC(=O)CSc2nc3ccccc3[nH]2)C1 (stereo not drawn) | > 33
20 | O=C(CSc1nc2ccccc2[nH]1)Nc1ccc2c(c1)CCC2 | > 29.6
21 | O=C(CSc1nc2ccccc2c(=O)[nH]1)Nc1ccccc1 | > 32.1
22 | CCCc1ccc(NC(=O)CSc2nc3ccccc3c(=O)[nH]2)cc1 | > 28.3
23 | O=C(CSc1nc(O)c2ccccc2n1)Nc1ccc(Br)cc1 | > 25.6
24 | COc1ccc(NC(=O)CSc2nc3ccccc3c(=O)[nH]2)cc1 | > 29.3
25 | CCCCCc1ccc(NC(=O)CSc2nc3ccccc3[nH]2)cc1 | > 70.7
26 | O=C(CSc1nc2ccccc2[nH]1)NC1CCCCC1 | > 31.3
27 | O=C(CSc1nc2ccccc2[nH]1)Nc1ccc2ccccc2c1 | > 75
28 | CCCCCc1ccc(NC(=O)CSc2nc3ccccc3c(=O)[nH]2)cc1 | 26.2 (≈ 10 µg/mL)
29 | O=C(CSc1nc2ccccc2c(=O)[nH]1)Nc1ccc(F)cc1 | > 30.4
30 | O=C(CSc1nc2ccccc2c(=O)[nH]1)Nc1ccc2ccccc2c1 | > 27.7
31 | CN(C(=O)CSc1nc2ccccc2c(=O)[nH]1)C1CCCCC1 | > 75.4
32 | O=C(CSc1nc(O)c2ccccc2n1)Nc1ccc([N+](=O)[O-])cc1 | > 28.1
33 | NNC(=O)c1ccncc1 [ISONIAZID] | 2.9 (≈ 0.398 µg/mL)
